Measurements taken from article PMC4415995 (Advances in Therapy, 2015).
Like-named read-outs stand apart in the source and are kept apart here. Marks after values point to notes of the source that are not given here.

Assays:
[1] = format: in vivo, human; conditions: for AUC / AUC(0-inf) / Cmax / half-life / Tmax: human, plasma, oral; for Cmax: C max
How it was run: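 Oral doses of 0.5–5 mg once daily for 7 days, given with 150 mL water before a standardized ~600 kcal breakfast. Venous blood was drawn pre-dose and 0.25–24 h after dosing on Days 1 and 7, and pre-breakfast on Days 9–11. Urine was pooled at 4 °C over intervals. Samples were stored at −70 °C. Parent and active O-deethyl metabolite were measured by solid-phase extraction and LC–MS/MS with deuterated internal standards. Parameters were non-compartmental; metabolite ratio was AUCτ(M2)/AUCτ(parent).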

[2] = tested on: Japanese patients with T2DM; experiment: Urinary glucose excretion; format: in vivo, human
How it was run: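 Dosing was once daily, 0.5–5 mg or placebo, before a standardized ~600 kcal breakfast. Read-outs were 24-h cumulative UGE, total UGE and per-interval UGE rate, plus change from Day −1. LS mean difference vs placebo with 95% CI.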

Question: Which “Ae0–24” value ([1]; 0.5 mg luseogliflozin OD, Day 1, urine) does the source give for `CCOc1ccc(Cc2cc([C@@H]3S[C@H](CO)[C@@H](O)[C@H](O)[C@H]3O)c(OC)cc2C)cc1` [Luseogliflozin, (1S)-1,5-anhydro-1-[5-(4-ethoxybenzyl)-2-methoxy-4-methylphenyl]-1-thio-D-glucitol] here?
Answer: 3.76 ± 0.832 % of dose

Question: What about the “Ae0–24” value ([1]; 0.5 mg luseogliflozin OD, Day 7, urine) of the same compound?
Answer: 4.56 ± 1.04 % of dose

Question: And the “Ae0–24” value ([1]; 1 mg luseogliflozin OD, Day 1, urine)?
Answer: 4.06 ± 0.497 % of dose

Question: What about the “Ae0–24” value ([1]; 1 mg luseogliflozin OD, Day 7, urine) of the same compound?
Answer: 4.30 ± 0.875 % of dose

Question: And the “Ae0–24” value ([1]; 2.5 mg luseogliflozin OD, Day 1, urine)?
Answer: 4.51 ± 1.13 % of dose

Question: And the “Ae0–24” value ([1]; 2.5 mg luseogliflozin OD, Day 7, urine)?
Answer: 4.79 ± 1.09 % of dose

Question: And the “Ae0–24” value ([1]; 5 mg luseogliflozin OD, Day 1, urine)?
Answer: 4.11 ± 0.763 % of dose

Question: And the “Ae0–24” value ([1]; 5 mg luseogliflozin OD, Day 7, urine)?
Answer: 4.56 ± 0.617 % of dose

Question: And the “accumulation after multiple doses” value ([1]; AUCinf Day 1 vs AUCτ Day 7 comparable)?
Answer: does not accumulate

Question: What about the “dose proportionality for C max and AUCτ (power model)” value ([1]; Day 7, 0.5-5 mg) of the same compound?
Answer: dose proportionality

Question: And the AUC ([1]; 0.5 mg)?
Answer: 179 ± 32.6 ng·h/mL

Question: And the AUC(0-inf) ([1]; 0.5 mg)?
Answer: 171 ± 38.4 ng·h/mL

Question: What about the Cmax ([1]; 0.5 mg, 0.5 mg luseogliflozin OD, Day 1, plasma) of the same compound?
Answer: 21.9 ± 2.88 ng/mL

Question: What about the Cmax ([1]; 0.5 mg, 0.5 mg luseogliflozin OD, Day 7, plasma) of the same compound?
Answer: 25.6 ± 4.25 ng/mL

Question: And the half-life ([1]; 0.5 mg, t 1/2, 0.5 mg luseogliflozin OD, Day 1, plasma)?
Answer: 9.86 ± 1.57 h

Question: And the half-life ([1]; 0.5 mg, t 1/2, 0.5 mg luseogliflozin OD, Day 7, plasma)?
Answer: 10.5 ± 1.03 h

Question: And the Tmax ([1]; 0.5 mg, t max, 0.5 mg luseogliflozin OD, Day 1, plasma)?
Answer: 0.857 ± 0.556 h

Question: What about the Tmax ([1]; 0.5 mg, t max, 0.5 mg luseogliflozin OD, Day 7, plasma) of the same compound?
Answer: 0.643 ± 0.244 h

Question: What about the AUC ([1]; 1 mg) of the same compound?
Answer: 370 ± 55.5 ng·h/mL

Question: And the AUC(0-inf) ([1]; 1 mg)?
Answer: 357 ± 53.9 ng·h/mL

Question: And the Cmax ([1]; 1 mg, 1 mg luseogliflozin OD, Day 1, plasma)?
Answer: 43.7 ± 10.8 ng/mL

Question: What about the Cmax ([1]; 1 mg, 1 mg luseogliflozin OD, Day 7, plasma) of the same compound?
Answer: 52.3 ± 10.9 ng/mL

Question: And the half-life ([1]; 1 mg, t 1/2, 1 mg luseogliflozin OD, Day 1, plasma)?
Answer: 9.61 ± 1.34 h

Question: What about the half-life ([1]; 1 mg, t 1/2, 1 mg luseogliflozin OD, Day 7, plasma) of the same compound?
Answer: 10 ± 1.37 h

Question: What about the Tmax ([1]; 1 mg, t max, 1 mg luseogliflozin OD, Day 1, plasma) of the same compound?
Answer: 0.688 ± 0.259 h

Question: And the Tmax ([1]; 1 mg, t max, 1 mg luseogliflozin OD, Day 7, plasma)?
Answer: 0.688 ± 0.259 h

Question: What about the AUC ([1]; 2.5 mg) of the same compound?
Answer: 899 ± 148 ng·h/mL

Question: What about the AUC(0-inf) ([1]; 2.5 mg) of the same compound?
Answer: 864 ± 132 ng·h/mL

Question: And the Cmax ([1]; 2.5 mg, 2.5 mg luseogliflozin OD, Day 1, plasma)?
Answer: 119 ± 27 ng/mL

Question: What about the Cmax ([1]; 2.5 mg, 2.5 mg luseogliflozin OD, Day 7, plasma) of the same compound?
Answer: 136 ± 42 ng/mL

Question: What about the half-life ([1]; 2.5 mg, t 1/2, 2.5 mg luseogliflozin OD, Day 1, plasma) of the same compound?
Answer: 9.24 ± 0.928 h

Question: What about the half-life ([1]; 2.5 mg, t 1/2, 2.5 mg luseogliflozin OD, Day 7, plasma) of the same compound?
Answer: 9.2 ± 0.71 h

Question: And the Tmax ([1]; 2.5 mg, t max, 2.5 mg luseogliflozin OD, Day 1, plasma)?
Answer: 0.625 ± 0.354 h

Question: And the Tmax ([1]; 2.5 mg, t max, 2.5 mg luseogliflozin OD, Day 7, plasma)?
Answer: 1 ± 0.886 h

Question: And the AUC ([1]; 5 mg)?
Answer: 1880 ± 318 ng·h/mL

Question: What about the AUC(0-inf) ([1]; 5 mg) of the same compound?
Answer: 1690 ± 271 ng·h/mL

Question: What about the Cmax ([1]; 5 mg, 5 mg luseogliflozin OD, Day 1, plasma) of the same compound?
Answer: 243 ± 45.7 ng/mL

Question: What about the half-life ([1]; 5 mg, t 1/2, 5 mg luseogliflozin OD, Day 1, plasma) of the same compound?
Answer: 8.96 ± 1.11 h

Question: What about the half-life ([1]; 5 mg, t 1/2, 5 mg luseogliflozin OD, Day 7, plasma) of the same compound?
Answer: 9.54 ± 1.26 h

Question: And the Tmax ([1]; 5 mg, t max, 5 mg luseogliflozin OD, Day 1, plasma)?
Answer: 0.625 ± 0.231 h

Question: And the Tmax ([1]; 5 mg, t max, 5 mg luseogliflozin OD, Day 7, plasma)?
Answer: 0.688 ± 0.259 h

Question: What about the half-life ([1]; mean t 1/2, all four doses (0.5-5 mg)) of the same compound?
Answer: ~10 h

Question: What about the Tmax ([1]; t max (mean), across 0.5-5 mg doses, Days 1 and 7, plasma) of the same compound?
Answer: 0.625 to 1 h

Question: And the “UGE0–24h” value ([2]; 0.5 mg OD, Day 1)?
Answer: 81.5 ± 33.2 g

Question: And the “UGE0–24h LS mean difference vs placebo (95% CI)” value ([2]; 0.5 mg OD, Day 1)?
Answer: 46.4 (32.9, 60.0)* g

Question: What about the “Least-squares mean difference in 24-h UGE vs placebo” value (“Least-squares mean difference” for short) ([2]; 0.5 mg OD, Day 7) of the same compound?
Answer: 49.2 g/day

Question: And the “UGE0–24h” value ([2]; 0.5 mg OD, Day 7)?
Answer: 81.7 ± 30.1 g

Question: And the “UGE0–24h LS mean difference vs placebo (95% CI)” value ([2]; 0.5 mg OD, Day 7)?
Answer: 49.2 (27.9, 70.5)* g

Question: And the “UGE0–24h LS mean difference vs placebo (95% CI)” value ([2]; 0.5 mg OD, Day 7, listed as luseogliflozin)?
Answer: 49.2 g

Question: What about the “UGE0–24h” value ([2]; 1 mg OD, Day 1) of the same compound?
Answer: 75.1 ± 23.3 g

Question: What about the “UGE0–24h LS mean difference vs placebo (95% CI)” value ([2]; 1 mg OD, Day 1) of the same compound?
Answer: 58.9 (45.7, 72.1)* g

Question: What about the “Least-squares mean difference” value ([2]; 1 mg OD, Day 7) of the same compound?
Answer: 66.5 g/day

Question: And the “UGE0–24h” value ([2]; 1 mg OD, Day 7)?
Answer: 85.3 ± 18.8 g

Question: And the “UGE0–24h LS mean difference vs placebo (95% CI)” value ([2]; 1 mg OD, Day 7)?
Answer: 66.5 (45.8, 87.1)* g

Question: And the “UGE0–24h LS mean difference vs placebo (95% CI)” value ([2]; 1 mg OD, Day 7, listed as luseogliflozin)?
Answer: 66.5 g

Question: What about the “UGE0–24h” value ([2]; 2.5 mg OD, Day 1) of the same compound?
Answer: 139 ± 31.1 g

Question: What about the “UGE0–24h LS mean difference vs placebo (95% CI)” value ([2]; 2.5 mg OD, Day 1) of the same compound?
Answer: 91.7 (78.1, 105)* g

Question: What about the “Least-squares mean difference” value ([2]; 2.5 mg OD, Day 7) of the same compound?
Answer: 89.4 g/day

Question: What about the “UGE0–24h” value ([2]; 2.5 mg OD, Day 7) of the same compound?
Answer: 131 ± 29.9 g

Question: What about the “UGE0–24h LS mean difference vs placebo (95% CI)” value ([2]; 2.5 mg OD, Day 7) of the same compound?
Answer: 89.4 (68.2, 111)* g
